Most compounds without a hit are left out; they make up all but 9.2% or so of the library.
HCT116 PTEN-null: growth suppressors of cells with PTEN tumor suppressor deletion. HCT116 PTEN-null viability, CellTiter-Glo, 60 h; stronger effect = lower value. viability, % at 10 µM. actives 1.2% (n = 140,000). AID 827;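 active = viability at or below a set limit, 4 SD under the median of all tested compounds, cut at about 3.7% in these data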;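 note: PTEN knockout HCT116 line with beta catenin targeted HCT116 as companion control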
L major viab: inhibitors of Leishmania major promastigote growth; Leishmania major promastigotes, resazurin fluorescence viability; inhibition, % at 10 µM; actives 9% (n = 200,000); AID 1063; in the data active = inhibition above about 50%;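 note: promastigotes grown with compound for 44 hours at 28 °C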
Autophagy HCS: modulators of autophagy | MEF GFP-LC3 puncta imaging; test concentration mostly 10 µM | calls only at 10 µM (by protocol) | actives 0.98% (n = 190,000);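 active = percentage of spot-positive cells more than 3 SD above its plate mean, without a fluorescence outlier flag or 80% toxicity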
HCT116 bCat-KO: beta-catenin-lacking colon tumor cell growth suppression; HCT116 beta-catenin knockout viability, CellTiter-Glo, 60 h; stronger effect = lower value; viability, % at 10 µM; actives 1.5% (n = 140,000);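 active = viability at or under a set limit, the compound median less 4 SD, cut at about 6% in these data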
Dynein transport: dynein cargo transport inhibition; actives 0.47% (n = 220,000); 3617.4 mouse cells, GR-EGFP nuclear translocation imaging; test concentration mostly 20 µM; stimulated with dexamethasone, 1 µM; stronger effect = lower value; z-score, hits read low;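 active = plate z-score of nuclear minus cytoplasmic receptor signal below a set negative limit, without overly bright fluorescence or cell loss, cut at about -3.5 in these data, passing the limit was not always enough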;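 note: z-score of nuclear minus cytoplasmic ring GR-EGFP intensity difference per well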
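Also added: dexamethasone, 1.0 µM final. Medium: tet-free, stripped-serum medium. Detection: fixed, Hoechst-stained cells imaged at 10x for EGFP. Read-out: nuclear-to-cytoplasmic GR-EGFP distribution per well. Times: induction 48 h, compound 1 h, agonist 30 min.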
A number is an active result; . = inactive; / = no result shown; + = active, no number.

SMILES	HCT116 PTEN-null	L major viab	Autophagy HCS	HCT116 bCat-KO	Dynein transport
CCCCOc1ccc(C2CCC(C(C)=O)C(C)C2)cc1 (centres undefined)	/	/	/	/	.
Cc1nn(CC2CC2)c(=O)n1-c1ccc(F)cc1	/	.	.	/	.
COc1ccc2c(c1)-c1c(ssc1=S)C(C)(C)N2	.	.	.	.	.
Cn1cccc1C(=O)NC(=O)COC(=O)CNC(=O)CNC(=O)c1ccc(Cl)cc1Cl	/	.	.	/	.
Cc1ccc(OCC(=O)N/N=C\c2ccc(C)o2)c([N+](=O)[O-])c1	/	.	.	/	.
COCCN(CCOC)C(=O)c1cc2sc3ccccc3c2s1	.	.	.	.	.
COc1ccc(NC(=S)N2CCN(C/C=C/c3ccccc3)CC2)c(OC)c1	/	.	.	/	.
O=[N+]([O-])c1cccc2c(N3CCCC3)ccnc12	/	88	.	/	.
CC1=C(C(N)=O)C(c2cccnc2)n2nc(-c3cccc(Cl)c3)nc2N1 (centres undefined)	.	67	.	.	.
COc1ccc(CCNC(=O)Cc2cccs2)cc1	.	56.4	.	.	.
Cc1ccccc1NS(=O)(=O)c1cc(C(N)=O)ccc1C	.	.	.	.	.
COc1ccc(C(c2nnnn2CCc2ccccc2)N2CCN(C)CC2)cc1OC (centres undefined)	.	.	.	.	.
COC(CN(C(=O)CCl)C(C(=O)NC1CCCCC1)c1ccccc1C)OC (centres undefined)	.	68	.	.	.
CN1CCN(C2=C(Cl)C(=O)N(C3CCCCC3)C2=O)CC1	.	94.6	.	.	.
COc1ccc(S(=O)(=O)Cc2ccc(C(=O)N3CCN(c4ccc(Cl)cc4)CC3)o2)cc1	.	.	.	.	.
OCCNc1nc(-c2ccccc2)c2cc(Cl)ccc2n1	/	.	+	/	.
O=C(Nc1ccc(O)c(-c2nc3ccccc3o2)c1)C1(c2ccc(Br)cc2)CCCC1	.	.	.	.	.
CC(Oc1ccc2ccc(=O)oc2c1)C(=O)c1ccccc1 (centres undefined)	.	69	.	.	.
OC(CON=C1c2ccccc2-c2ccccc21)CN1CCNCC1 (centres undefined)	/	92	.	/	.
S=C(Nc1ccc(Cl)cc1)N(CCCN1CCOCC1)Cc1ccco1	.	96	.	.	.
COc1ccc(N(Cc2ccco2)C(=O)c2ccccc2F)cc1OC	.	59	.	.	.
CCN1C(=O)/C(=C\c2ccncc2)SC1=Nc1ccc(C)c(C)c1	.	52	.	.	.
CCCCN(C)CCC(=O)Nc1ccc(F)c(F)c1	.	.	.	.	.
CCOC(=O)CCc1c(C)c2c(C)nn(-c3ccccc3)c2[nH]c1=O	.	.	/	.	.
O=C(NC1CCCCC1)c1nn2c(C(F)(F)F)cc(-c3ccco3)nc2c1Br	.	.	+	.	.
SMILES	HCT116 PTEN-null	L major viab	Autophagy HCS	HCT116 bCat-KO	Dynein transport
O=C(NNC(=O)c1cccnc1SCc1cccc([N+](=O)[O-])c1)c1ccccn1	.	98.5	.	6.0	.
CC(O)CNCCCCOc1ccc(OCc2ccccc2)cc1 (centres undefined)	/	97	.	/	.
CC1=NN(C(=O)c2ccoc2C)C(O)(C(F)(F)F)C1 (centres undefined)	/	/	/	/	.
COC(=O)c1sc(-c2ccccc2)cc1NC(=O)c1ccc(OC)cc1	.	.	.	3.1	.
CCCCOCC(O)CN1CCN(C(C)=O)CC1 (centres undefined)	.	.	.	.	.
CCC(=O)N1CCc2cc(S(=O)(=O)NC(Cc3ccccc3)C(=O)NC3CCCCC3)ccc21 (centres undefined)	.	.	.	.	.
O=C(COC(=O)c1ccc(O)cc1)Nc1ccccc1-c1ccccc1	.	56.7	.	.	.
COCCn1c(-c2ccc(OC)cc2)nc2ccccc21	.	56.0	.	.	.
Cc1ccc(-c2c[n+](Cc3cccc(Cl)c3)c3n2CCC3)cc1	/	/	/	/	.
COc1ccc(C(c2nnnn2CS(=O)(=O)c2ccc(C)cc2)N2CCN(Cc3ccccc3)CC2)cc1 (centres undefined)	/	63	.	/	.
Cn1c(N)c(C(=O)CCl)c(=O)n(Cc2ccccc2)c1=O	.	62.5	.	.	-5.95
CCCCn1c(C)cc(C)c(S(=O)(=O)c2ccccc2C)c1=O	.	97	.	.	.
Cc1cc(Cl)ccc1NC(=O)CSc1nnc(Cc2cccs2)n1Cc1ccco1	.	86	.	.	.
O=C(c1ccccc1)c1ccc2nc(-c3ccc(NC(=O)c4ccccc4Br)cc3)[nH]c2c1	.	96.8	.	.	.
Cn1cc(Br)c(C(=O)NNC(=O)c2cccc(Br)c2)n1	.	.	.	.	.
C/C(CC1CC2=C(CC1(C)C)C(C)(C)CCC2)=N\NC(N)=S (centres undefined)	.	101	+	.	.
CC(C1CC2CCC1C2)n1c(-c2cccs2)n[nH]c1=S (centres undefined)	/	/	/	/	.
Nc1[nH]n2c(=O)c3c(nc2c1N=Nc1ccccc1)CCCC3	.	90.9	.	.	.
COc1ccc(NC(=O)COC(=O)Cc2c(F)cccc2Cl)cc1	/	.	.	/	.
Cn1nnnc1SCCNCc1ccccc1OCc1ccccc1	.	.	.	.	.
COc1ccc(S(=O)(=O)Nc2ccc3c(c2)n(C)c(=O)n3C)cc1	/	.	.	/	.
COc1ccc(-c2csc(Nc3ccc(S(N)(=O)=O)cc3)n2)cc1	.	.	.	.	.
COc1ccc(C2(CNC(=O)c3ccco3)CCOCC2)cc1	.	.	.	.	.
CCOc1ccc2nc(COC(=O)c3cccc([N+](=O)[O-])c3)c(C(C)=O)[n+]([O-])c2c1	/	/	/	/	.
COc1ccc(Nc2ncnc3ccccc23)cc1	.	.	.	.	.
SMILES	HCT116 PTEN-null	L major viab	Autophagy HCS	HCT116 bCat-KO	Dynein transport
Cc1ccc(NC(=O)C2CCN(S(=O)(=O)c3cccs3)CC2)cc1	/	.	.	/	.
COc1ccc(CC(=O)NC2CC(C)(C)NC(C)(C)C2)cc1	.	.	.	.	.
Cn1c(=O)c2c(nc(SCC(=O)c3ccccc3F)n2C)n(C)c1=O	/	.	.	/	.
O=C(Nc1ccc2c(c1)N(Cc1ccccc1)C(=O)c1ccccc1S2)NC1CC1	.	91.8	.	.	.
CCCN(CCC)C1=CC(=[N+]2CCCC2)CC(C)(C)C1	.	100	.	.	.
COc1ccc([N+](=O)[O-])cc1NC(=O)CCN1CCN(c2ccccc2OC)CC1	.	.	.	.	.
Cc1ccc(S(=O)(=O)/N=C2\C(=O)c3ccccc3C([O-])=C2n2cc[n+](CCC(C)C)c2)cc1	.	88	.	3.7	.
COc1cccc(-n2c(SCC(=O)N3c4ccccc4CC3C)nnc2-c2ccco2)c1 (centres undefined)	.	53	.	.	.
